Screening data: PubChem BioAssay, several laboratories
M1 antag – antagonists of rat M1 muscarinic receptor; B-score at 10 µM; P08482; actives 3.4% (n = 64,000); CHO-M1 cells, Fluo-4 calcium, ACh EC80 antagonist mode; stronger effect = lower value; AID 628;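 active means calcium fluorescence response, raw or row-and-column corrected B-score, differing from the plate sample mean either way at a set confidence level, mostly lower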
D1 allo mod – D1 dopamine receptor (human) allosteric modulation. P21728. HEK293 D1, CRE-luciferase, dopamine EC30 potentiation; actives deviate in either direction. B-score at 10 µM. actives 5.9% (n = 58,000). AID 641;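 active means luminescence count or its row- and column-corrected plate score outside the 99.7% band of the plate's sample wells, on either side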
mHtt clearance – compounds clearing mutant huntingtin protein | HeLa Exon1htt(103Q)mCFP, aggregate imaging; zero = plate's median compound well | inhibition, % at 1.5 µM | actives 0.42% (n = 47,000);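 active means inhibition of aggregate fluorescence above about 70%, also judged a hit by eye on the cell image, limit read from the data, passing the limit was not always enough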;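 further: cells exposed to compound for three days before fixation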
RORA act – activates the human nuclear receptor RORA | activation, % at 10 µM | P35398 | actives 1.5% (n = 65,000) | CHO-K1 Gal4-RORA LBD luciferase reporter, luminescence; percent increase over mock-subtracted basal signal;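 active means activation above the mean of all tested compounds plus 3 SD, cut at about 49% in these data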;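 further: 0% = DMSO-treated RORA cells and 100% = added signal equal to DMSO minus mock-transfected cells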
Target sequence (P35398 whole entry, looked up, the tested form may be a part): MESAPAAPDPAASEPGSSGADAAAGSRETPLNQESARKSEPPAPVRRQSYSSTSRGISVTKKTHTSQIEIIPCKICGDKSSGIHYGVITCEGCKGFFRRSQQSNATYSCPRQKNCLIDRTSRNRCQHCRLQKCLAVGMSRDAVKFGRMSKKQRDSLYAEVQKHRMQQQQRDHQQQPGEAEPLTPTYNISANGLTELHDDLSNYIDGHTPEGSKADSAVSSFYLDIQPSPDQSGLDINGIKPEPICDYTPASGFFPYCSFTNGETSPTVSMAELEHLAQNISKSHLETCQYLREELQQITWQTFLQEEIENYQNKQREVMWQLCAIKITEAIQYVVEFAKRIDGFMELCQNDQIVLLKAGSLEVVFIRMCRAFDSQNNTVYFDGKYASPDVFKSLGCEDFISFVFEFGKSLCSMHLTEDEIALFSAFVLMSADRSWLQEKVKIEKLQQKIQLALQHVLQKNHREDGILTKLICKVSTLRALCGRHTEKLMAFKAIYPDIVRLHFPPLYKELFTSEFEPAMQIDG
M1 ag – M1 muscarinic receptor agonism. CHO-M1 cells, Fluo-4 calcium fluorescence, agonist mode; stronger effect = higher value. B-score at 10 µM. actives 3% (n = 64,000). AID 626;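 active means fluorescence rise, raw or as B-score row- and column-corrected plate score, outside the 99.7% band of its plate's samples, either direction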
SF-1 act – SF-1 (human) activation; CHO-K1 Gal4-SF-1 LBD luciferase reporter; % increase over DMSO SF-1-specific signal; activation, % at 10 µM; actives 1.9% (n = 65,000); AID 522;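 active means activation above the mean activation of all tested compounds plus 3 SD, cut at about 50% in these data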
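System: CHO-K1 cells with Gal4–hSF-1 LBD chimera plus Gal4-driven luciferase; quantity: 4,000 CHO-K1 cells per well; compound: one dose, 10 µM compound, 1% DMSO; times: 20 h compound treatment, 37 °C; measured by: SteadyLite luciferase luminescence; read-out: percent activation versus DMSO; benchmarks: DMSO and mock-transfected background; replicates: one test per compound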
M1 antag conf – confirmation of rat M1 muscarinic receptor antagonists | calcium response (max-min fluorescence) at 10 µM | CHO-M1 cells, Fluo-4 calcium, ACh EC80 antagonism; stronger effect = lower value | actives 43% (n = 1,700) | shares compounds with M1 antag | AID 677;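 active means calcium response below the same-plate mean of wells given acetylcholine alone at its 80%-effect dose, minus 3 SD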;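 further: raw fluorescence intensity difference in arbitrary instrument units and not normalized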
mGluR4 antag – selectivity test for M1 antagonists: human mGluR4 receptor | shares compounds with M1 antag | CHO-mGluR4 calcium flux, Fluo-4 fluorescence, glutamate EC80; stronger effect = lower value | fluorescence response (max-min) at 10 µM | actives 0.9% (n = 1,700) | AID 678;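 active means fluorescence response below the plate's average for near-maximal glutamate wells, less 3 SD of those wells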;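 further: raw unnormalized fluorescence span taken in the window right after glutamate addition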
* marks the source's active call; other numbers are inactive results; . = no result shown. Only some compounds are listed: those with a hit (about 11% of all), similar ones and a draw of the others.

SMILES	M1 antag	D1 allo mod	mHtt clearance	RORA act	M1 ag	SF-1 act	M1 antag conf	mGluR4 antag
C1CCN=C(Nc2nc3c(s2)CCCC3)CC1	-6.4*	-1.1	3	40	0.86	42	468*	207
O=C(CCN1CCC(c2ccccc2)C1)c1cccs1 (stereo unspecified)	-5.1*	-4.7*	.	16	0.01	-3	514	191
O=C(CCCNC(=O)/C(=C\c1ccc(F)cc1)NC(=O)c1ccccc1)OCc1ccccc1	.	.	-31	.	.	.	.	.
CNC(=O)C1C2C=CC3(O2)C1C(=O)N(C1CC1)C3C(=O)NCc1ccc(OC)cc1 (stereo unspecified)	-2.1*	-0.0055	-24	12	-0.57	-2	679	243
C=CCC(O)(CCN1CCCCC1)c1ccccc1 (stereo unspecified)	-8*	1.8	-27	-10	0.42	-11	97*	230
O=C(O)CCC(=O)NC1CCCCC1NC(=O)CCC(=O)O (stereo unspecified)	0.4	-0.082	9	-10	0.63	-16	.	.
C=C(C)Cn1c(NCCOC)nc2c1c(=O)[nH]c(=O)n2C	-0.053	-0.45	-41	19	0.012	3	.	.
Cc1cc(C)c(C#N)c(SCC(=O)N2CCN(Cc3ccccc3)CC2)n1	0.059	0.17	-35	-14	0.076	2	.	.
COc1cccc(C(=O)Cn2c(=N)n(C)c3ccccc32)c1	-5*	-0.49	.	-22	-0.3	-26	443*	258
CC(C)N1C(=O)C2ON(c3ccccc3)C(c3cccs3)C2C1=O (stereo unspecified)	-3.8*	-0.023	2	4	-0.055	-2	542	243
NCCCC(=O)N1c2ccccc2Sc2ccccc21	-13*	-0.61	.	-7	-0.041	12	59*	244
O=S(=O)(c1ccccc1)N1CCN(C2CCN(Cc3ccccc3)CC2)CC1	-7.5*	-2.4	-49	-16	0.45	-6	244*	172
Brc1c(OCCOCCn2cncn2)ccc2ccccc12	0.48	1.4	.	28	0.19	41	.	.
Cc1c(NC2=NC3(CCCCC3)Cc3ccccc32)c(=O)n(-c2ccccc2)n1C	-2.7*	-1.1	.	-9	-0.067	-14	62*	200
COc1ccc(CSc2nnc3n(C)c(=O)c4c5c(sc4n23)CCCC5)cc1	-1.3	.	.	9	-0.56	-6	.	.
Cc1ccc(N2CC(C(=O)Nc3ccncc3)CC2=O)cc1 (stereo unspecified)	0.053	-0.39	-31	2	0.35	-9	.	.
CCOC(=O)CCC(=O)N1CCOCCN(C(=O)CCC(=O)OCC)CCOCC1	0.48	0.19	-27	-6	0.21	-12	.	.
CN1CCN(c2ccccc2NC(=O)Cc2cn(C)c3ccccc23)CC1	-0.74*	.	.	3	0.21	-6	522*	230
CCN(CC)CCOC(=O)C1(c2ccccc2)CCOCC1	-15*	0.78	38	-22	-0.94	11	102*	237
CSCC[C@H](NC(=O)OC(C)(C)C)c1nnc(SCC=C(C)C)o1	1.3	-0.024	.	8	-0.019	-8	.	.
O=c1[nH]c(=O)n(CCO)c2nnn(Cc3ccccc3)c12	-3.3*	.	19	1	-1.3	-12	579	244
Cc1c(C(=O)N2CCN(S(C)(=O)=O)CC2)oc2ccccc12	0.59	0.3	19	-2	0.0048	2	.	.
N=c1c(S(=O)(=O)c2ccccc2)cc2c(=O)n3ccccc3nc2n1CCN1CCOCC1	0.52	-0.076	.	7	-0.13	1	.	.
CCCOc1ccc(/C(O)=C2/C(=O)C(=O)N(CCN(C)C)C2c2ccncc2)cc1 (stereo unspecified)	0.23	-2.9	.	-16	-1.7	-7	.	.
CC1CCN(CC(=O)N2c3ccccc3CCc3ccccc32)CC1	.	0.54	31	-2	.	-1	.	.
